Test results reported in ChEMBL document CHEMBL1157556, “Synthesis and biological screening of a combinatorial library of beta-chlorovinyl chalcones as anticancer, anti-inflammatory and antimicrobial agents” (Bioorg Med Chem, 2010).
In brackets after ≈: the same amount, converted by molar mass.

How the values were obtained:
Penicillium chrysogenum = assay: Antifungal activity against Penicillium chrysogenum MTCC 1996 at 100 ug/ml after 48 hrs agar diffusion method; format: functional; settings: for zone of inhibition at 100 µg/mL: MTCC 1996, 48 h, read-out: IZ
Outline: (§1)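 Fungal spore suspensions in sterile distilled water adjusted to 10⁶ cfu/mL; 0.1 mL spread on Sabouraud dextrose agar. Wells of 6 mm filled with 0.1 mL compound dilution in DMSO. DMSO (1%) control; nystatin (30 µg/mL) reference. Duplicate plates incubated at 28 °C for 48 h. Activity read as inhibition zone diameter in mm.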

Aspergillus flavus = assay: Antifungal activity against Aspergillus flavus MTCC 2501 at 100 ug/ml after 48 hrs agar diffusion method; format: functional; settings: for zone of inhibition at 100 µg/mL: MTCC 2501, 48 h, read-out: IZ; outline: as §1
Aspergillus niger = assay: Antifungal activity against Aspergillus niger MTCC 1781 at 100 ug/ml after 48 hrs agar diffusion method; format: functional; settings: for zone of inhibition at 100 µg/mL: MTCC 1781, 48 h, read-out: IZ; outline: as §1
Trichoderma viride = assay: Antifungal activity against Trichoderma viride MTCC 167 at 100 ug/ml after 48 hrs agar diffusion method; format: functional; settings: for zone of inhibition at 100 µg/mL: MTCC 167, 48 h, read-out: IZ; outline: as §1
THP-1 [1] = assay: Cytotoxicity against human THP1 cells assessed as CCK8 release at 10 uM after 24 hrs by ELISA; format: cell-based; settings: thp-1, 24 h
Outline: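 Same THP-1 cytokine-assay cells, with compounds in 0.5% DMSO and LPS stimulation, were scored in parallel for cytotoxicity by CCK-8.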

Calu-1 = assay: Anticancer activity against human Calu1 cells at 10 uM after 48 hrs by propidium iodide fluorescence assay; format: functional
Outline: (§2)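 Propidium iodide DNA-fluorescence assay. Seeding 3000–7500 cells/well, 24 h recovery at 37 °C in 5% CO₂. Compounds in 0.1% DMSO added to triplicate wells at 10 µM. Flavopiridol 700 nM and gemcitabine 500 nM as reference inhibitors. Plates frozen at −80 °C for 24 h, thawed to room temperature, fluorescence read at excitation 530 nm and emission 620 nm. Percent cytotoxicity calculated.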

Klebsiella pneumoniae [2] = assay: Antibacterial activity against Klebsiella pneumoniae NCIM 2957 after 24 hrs; format: functional; settings: NCIM 2957, 24 h
Outline: (§3)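 Agar well diffusion on Mueller Hinton agar seeded with 0.1 mL of a 10⁵ cfu/mL suspension in 0.85% saline. Compounds dissolved in DMSO, final concentrations 25–250 µg/mL, 0.1 mL loaded per 6 mm well. DMSO (1%) control; tetracycline (10 µg/mL) reference. Duplicate plates incubated 24 h at 37 °C. Inhibition zone read in mm. MIC taken as lowest concentration giving complete growth inhibition.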

THP-1 [3] = assay: Antiinflammatory activity in human THP1 cells assessed as inhibition of LPS-induced TNFalpha release at 10 uM after 24 hrs by ELISA; format: functional; settings: THP-1, 24 h
Outline: (§4)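 THP-1 cells grown in RPMI 1640 with 10% FBS, penicillin and streptomycin, then PMA-differentiated. Compounds in 0.5% DMSO preincubated 30 min at 37 °C before LPS (E. coli 0127:B8) stimulation. TNF-α and IL-6 release measured by kit per the manufacturer (BD Biosciences). Percent inhibition calculated relative to control. Dexamethasone 1 µM as reference.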

PANC-1 = assay: Anticancer activity against human PANC1 cells at 10 uM after 48 hrs by propidium iodide fluorescence assay; format: functional; outline: as §2
Bacillus subtilis [4] = assay: Antibacterial activity against Bacillus subtilis MTCC 1789 after 24 hrs; format: functional; settings: MTCC 1789, 24 h; outline: as §3
NCI-H460 = assay: Anticancer activity against human H460 cells at 10 uM after 48 hrs by propidium iodide fluorescence assay; format: functional; outline: as §2
Staphylococcus aureus [5] = assay: Antibacterial activity against Staphylococcus aureus MTCC 96 after 24 hrs; format: functional; settings: MTCC 96, 24 h; outline: as §3
Proteus vulgaris [6] = assay: Antibacterial activity against Proteus vulgaris MTCC 1771 after 24 hrs; format: functional; settings: MTCC 1771, 24 h; outline: as §3
Escherichia coli [7] = assay: Antibacterial activity against Escherichia coli MTCC 1650 after 24 hrs; format: functional; settings: MTCC 1650, 24 h; outline: as §3
Bacillus subtilis [8] = assay: Antibacterial activity against Bacillus subtilis MTCC 1789 at 50 ug/ml after 24 hrs agar diffusion method; format: functional; settings: MTCC 1789, 24 h, read-out: IZ; outline: as §3
ACHN = assay: Anticancer activity against human ACHN cells at 10 uM after 48 hrs by propidium iodide fluorescence assay; format: functional; outline: as §2
Escherichia coli [9] = assay: Antibacterial activity against Escherichia coli MTCC 1650 at 50 ug/ml after 24 hrs agar diffusion method; format: functional; settings: MTCC 1650, 24 h, read-out: IZ; outline: as §3
THP-1 [10] = assay: Antiinflammatory activity in human THP1 cells assessed as inhibition of LPS-induced IL6 release at 10 uM after 24 hrs by ELISA; format: functional; settings: THP-1, 24 h; outline: as §4
HCT-116 = assay: Anticancer activity against human HCT116 cells at 10 uM after 48 hrs by propidium iodide fluorescence assay; format: functional; outline: as §2
Proteus vulgaris [11] = assay: Antibacterial activity against Proteus vulgaris MTCC 1771 at 50 ug/ml after 24 hrs agar diffusion method; format: functional; settings: MTCC 1771, 24 h, read-out: IZ; outline: as §3
Klebsiella pneumoniae [12] = assay: Antibacterial activity against Klebsiella pneumoniae NCIM 2957 at 50 ug/ml after 24 hrs agar diffusion method; format: functional; settings: NCIM 2957, 24 h, read-out: IZ; outline: as §3
Staphylococcus aureus [13] = assay: Antibacterial activity against Staphylococcus aureus MTCC 96 at 50 ug/ml after 24 hrs agar diffusion method; format: functional; settings: MTCC 96, 24 h, read-out: IZ; outline: as §3
Candida albicans = assay: Antifungal activity against Candida albicans MTCC 227 at 100 ug/ml after 48 hrs agar diffusion method; format: functional; settings: MTCC 227, 48 h, read-out: IZ; outline: as §1

Row | Compound | Activity (THP-1 [1]) [%] | Activity (Calu-1) [%] | MIC (Klebsiella pneumoniae [2]) [µg/mL] | inhibition at 10 µM (THP-1 [3]) [%] | Activity (PANC-1) [%] | MIC (Bacillus subtilis [4]) [µg/mL] | Activity (NCI-H460) [%] | MIC (Staphylococcus aureus [5]) [µg/mL] | zone of inhibition at 100 µg/mL (Aspergillus flavus) [mm] | MIC (Proteus vulgaris [6]) [µg/mL] | MIC (Escherichia coli [7]) [µg/mL] | zone of inhibition at 50 µg/mL (Bacillus subtilis [8]) [mm] | Activity (ACHN) [%] | zone of inhibition at 50 µg/mL (Escherichia coli [9]) [mm] | inhibition at 10 µM (THP-1 [10]) [%] | zone of inhibition at 100 µg/mL (Aspergillus niger) [mm] | Activity (HCT-116) [%] | zone of inhibition at 100 µg/mL (Trichoderma viride) [mm] | zone of inhibition at 50 µg/mL (Proteus vulgaris [11]) [mm] | zone of inhibition at 50 µg/mL (Klebsiella pneumoniae [12]) [mm] | also measured
1 | NYSTATIN |  |  |  |  |  |  |  |  |  |  |  |  |  |  |  |  |  |  |  |  | inhibition zone (IZ) (Penicillium chrysogenum): 14 mm; inhibition zone (IZ) (Aspergillus flavus): 16 mm; inhibition zone (IZ) (Aspergillus niger): 13 mm; inhibition zone (IZ) (Trichoderma viride): 12 mm
2 | COc1ccc(C(=O)/C=C/C=C(\Cl)c2ccc(OC)cc2OC)cc1 | 35 | 7 | 50 (≈ 139 µM) | 0 | 7 | 50 (≈ 139 µM) | 15 | 50 (≈ 139 µM) | 10 | 50 (≈ 139 µM) | 50 (≈ 139 µM) | 12 | 33 | 10 | 40 | 11 | 0 | 12 |  |  | 
3 | COc1ccc(C(=O)/C=C/C=C(\Cl)c2cccc(Cl)c2)cc1 | 35 | 20 | 50 (≈ 150 µM) | 1 | 18 | 50 (≈ 150 µM) | 26 | 50 (≈ 150 µM) | 8 | 50 (≈ 150 µM) | 50 (≈ 150 µM) | 15 | 22 | 10 | 3 |  | 31 | 11 | 15 | 17 | zone of inhibition at 50 µg/mL (Staphylococcus aureus [13]): 13 mm
4 | COc1ccc(C(=O)/C=C/C=C(\Cl)c2ccc(F)cc2)c(OC)c1 | 0 | 36 | 50 (≈ 144 µM) | 0 | 23 | 50 (≈ 144 µM) | 26 | 50 (≈ 144 µM) | 10 | 50 (≈ 144 µM) | 50 (≈ 144 µM) | 10 | 30 | 11 | 44 |  | 14 |  | 16 |  | 
5 | CN(C)[C@@H]1C(O)=C(C(N)=O)C(=O)[C@@]2(O)C(O)=C3C(=O)c4c(O)cccc4[C@@](C)(O)[C@H]3C[C@@H]12 [TETRACYCLINE] |  |  |  |  |  |  |  |  |  |  |  | 18 |  | 15 |  |  |  |  | 16 | 20 | zone of inhibition at 50 µg/mL (Staphylococcus aureus [13]): 18 mm
6 | COc1ccc(C(=O)/C=C/C=C(\Cl)c2ccc(Cl)cc2)c(OC)c1 | 0 | 32 | 50 (≈ 138 µM) | 0 | 32 | 50 (≈ 138 µM) | 21 | 50 (≈ 138 µM) | 12 | 50 (≈ 138 µM) | 50 (≈ 138 µM) | 14 | 37 | 10 | 43 | 14 | 26 | 12 | 18 | 15 | zone of inhibition at 100 µg/mL (Penicillium chrysogenum): 14 mm; zone of inhibition at 50 µg/mL (Staphylococcus aureus [13]): 13 mm
7 | COc1ccc(C(=O)/C=C/C=C(\Cl)c2ccc(Br)cc2)c(OC)c1 | 0 | 27 | 50 (≈ 123 µM) | 0 | 33 | 50 (≈ 123 µM) | 16 | 50 (≈ 123 µM) | 18 | 50 (≈ 123 µM) | 50 (≈ 123 µM) | 16 | 39 | 13 | 36 | 12 | 22 | 16 | 10 | 18 | zone of inhibition at 100 µg/mL (Penicillium chrysogenum): 16 mm; zone of inhibition at 100 µg/mL (Candida albicans): 12 mm; zone of inhibition at 50 µg/mL (Staphylococcus aureus [13]): 12 mm
8 | COc1ccc(C(=O)/C=C/C=C(\Cl)c2ccc(OC)cc2)cc1 | 0 | 38 | 50 (≈ 152 µM) | 2 | 16 | 50 (≈ 152 µM) | 19 | 50 (≈ 152 µM) | 14 | 50 (≈ 152 µM) | 50 (≈ 152 µM) |  | 28 | 17 | 11 | 14 | 16 | 14 |  | 12 | zone of inhibition at 100 µg/mL (Penicillium chrysogenum): 15 mm; zone of inhibition at 100 µg/mL (Candida albicans): 11 mm; zone of inhibition at 50 µg/mL (Staphylococcus aureus [13]): 12 mm
9 | COc1ccc(C(=O)/C=C/C=C(\Cl)c2ccc(OC)cc2OC)c(OC)c1 | 0 | 24 | 50 (≈ 129 µM) | 0 | 23 | 50 (≈ 129 µM) | 18 | 50 (≈ 129 µM) |  | 50 (≈ 129 µM) | 50 (≈ 129 µM) |  | 26 |  | 27 | 13 | 29 |  | 13 |  | 
10 | COc1ccc(C(=O)/C=C/C=C(\Cl)c2ccc(Cl)cc2)cc1 | 28 | 32 | 50 (≈ 150 µM) | 67 | 30 | 50 (≈ 150 µM) | 33 | 50 (≈ 150 µM) | 12 | 50 (≈ 150 µM) | 50 (≈ 150 µM) |  | 35 |  | 95 | 13 | 29 | 12 |  | 10 | zone of inhibition at 100 µg/mL (Penicillium chrysogenum): 12 mm; zone of inhibition at 100 µg/mL (Candida albicans): 10 mm
11 | COc1ccc(C(=O)/C=C/C=C(\Cl)c2cccc(Cl)c2)c(OC)c1 | 0 | 40 | 50 (≈ 138 µM) | 0 | 32 | 50 (≈ 138 µM) | 31 | 50 (≈ 138 µM) | 15 | 50 (≈ 138 µM) | 50 (≈ 138 µM) | 18 | 32 | 12 | 7 | 14 | 37 | 13 | 13 | 16 | zone of inhibition at 100 µg/mL (Penicillium chrysogenum): 10 mm; zone of inhibition at 100 µg/mL (Candida albicans): 10 mm; zone of inhibition at 50 µg/mL (Staphylococcus aureus [13]): 16 mm
12 | COc1ccc(C(=O)/C=C/C=C(\Cl)c2ccc(Br)cc2)cc1 | 30 | 29 | 50 (≈ 132 µM) | 66 | 25 | 50 (≈ 132 µM) | 20 | 50 (≈ 132 µM) | 8 | 50 (≈ 132 µM) | 50 (≈ 132 µM) |  | 39 |  | 97 |  | 20 | 8 |  | 11 | zone of inhibition at 100 µg/mL (Penicillium chrysogenum): 12 mm; zone of inhibition at 50 µg/mL (Staphylococcus aureus [13]): 12 mm
